HePTP inhibitor: inhibitors of human HePTP phosphatase; P35236; recombinant HePTP phosphatase activity, OD absorbance; inhibition, % at 20 µM; 0.64% of 110,000 active; AID 521; in the data active = inhibition above about 50%
Target sequence (P35236 whole entry, looked up): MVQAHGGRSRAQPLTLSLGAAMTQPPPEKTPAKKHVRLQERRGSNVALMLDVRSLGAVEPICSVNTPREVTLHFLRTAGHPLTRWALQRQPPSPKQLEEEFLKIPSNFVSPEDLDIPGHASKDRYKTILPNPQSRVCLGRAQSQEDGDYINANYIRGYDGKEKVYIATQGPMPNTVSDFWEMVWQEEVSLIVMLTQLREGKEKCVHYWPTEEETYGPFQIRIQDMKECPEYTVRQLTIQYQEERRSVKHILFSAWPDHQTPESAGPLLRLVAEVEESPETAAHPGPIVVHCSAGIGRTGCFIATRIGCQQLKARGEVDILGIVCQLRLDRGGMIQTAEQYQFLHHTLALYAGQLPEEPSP
PLAP act: human PLAP activation. purified PLAP enzyme, luminescent substrate read-out; active compounds read high. P05187. 1.2% of 96,000 active. activation fold at 20 µM; in the data active = activation fold above about 2
PostGolgi yeast: growth inhibition of a yeast mutant, post-Golgi transport screen | inhibition, % at 10 µM | AID 739 | 0.9% of 98,000 active | post-Golgi transport phenotypic cell assay;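 also: yeast cells grown in 1536-well plates; yeast grown about 18 h at 30C before absorbance read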
tolC growth inh: blocks growth of E. coli BW25113 tolC mutant; OD615; growth inhibition, % at 10 µM (by protocol); 2.2% of 65,000 active;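 active = growth inhibition at or above a cutoff equal to the mean over every tested compound plus 3 SD, cut at about 60% in these data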;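 also: growth measured after 20 h incubation at 37 °C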
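Doses: one dose of 10 µM final / Material: E. coli BW25113 ΔtolC::kan, tolC deletion mutant strain / Buffer or medium: LB with kanamycin 50 µg/mL / Evaluation: percent growth inhibition / Detection: optical density read at 615 nm / Incubation: 37 °C, 20 h exposure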
Ecoli WT expand: E. coli BW25113 growth inhibition, expanded screen. 0.15% of 98,000 active. growth inhibition, % at 100 µM. OD600 absorbance;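 active = growth inhibition above about 50% at one test dose, limit read from the data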;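 also: growth measured after 20 h incubation at 37 °C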
PostGolgi ctrl: growth of the yeast control strain, post-Golgi counter-screen; efflux-deficient yeast background strain, growth absorbance A615, 16 h; inhibition, % at 10 µM; 5% of 98,000 active; AID 738
A number is an active result; – = inactive; · = not tested or not shown; ! = not confirmed by another sample. Hits are enriched below; roughly 5.4% of the tested compounds scored in any of these assays. Rule as the data show it, unless noted: active = inhibition above about 30%; inactive = the rest.

SMILES	HePTP inhibitor	PLAP act	PostGolgi yeast	tolC growth inh	Ecoli WT expand	PostGolgi ctrl
N#CC1=C(N)NC(SCc2ccc(F)cc2)=C(C#N)C12CCCCC2	–	–	99	–	–	68
CN(C(=O)Nc1ccc(Cl)cc1Cl)[C@H]1c2cc(Br)ccc2OC[C@H]1CO	·	–	–	·	–	81
O=C1N=c2ccccc2=C1N=Nc1nc(O)c(-c2c(O)[nH]c3ccccc23)s1	66	·	·	·	·	·
Cc1cc(C)cc(Oc2nc(-c3ccccc3)cc(C)c2S(C)(=O)=O)c1	·	–	–	·	–	45
CC1CCN(C(=O)C2CCN(CCCc3ccccc3)CC2)CC1	–	2.2	–	–	–	–
CCC1CCCCN1C(=O)C1CC(c2cc(Cl)c(OC)cc2OC)=NO1 (stereo unspecified)	–	–	–	–	–	–
Cn1cccc1Cc1nnc(SCC(=O)N2CCc3ccccc32)n1-c1ccc(F)cc1	–	–	–	–	–	–
CCOC(=O)c1cn(CC)c2ccc(S(=O)(=O)N3CCC(C)CC3)cc2c1=O	–	·	–	–	–	–
CCn1ncc(Br)c1C(=O)Nc1ccc(C(=O)OC(C)C)cc1	·	–	–	·	–	–
CN(C)c1cccc(C(=O)Nc2ccc(Cl)cc2Cl)c1	–	·	·	·	·	·
COc1ccc(NC(=O)c2cc3n(n2)C(C(F)(F)F)CC(c2ccco2)N3)c(OC)c1 (stereo unspecified)	–	·	·	·	·	·
COc1cccc(OC)c1C(=O)Nc1ccc(CN2CCOCC2)cc1	–	–	–	–	–	–
CCn1c(-c2cc(OC)c(OC)c(OC)c2)n[nH]c1=S	–	–	–	–	–	–
COc1cc(C2c3c(-c4ccccc4)n[nH]c3C(=O)N2c2ccccc2)ccc1O (stereo unspecified)	–	2.2	–	–	–	–
COc1ccc(-c2nc(SCC(=O)NCc3ccco3)c(-c3ccccc3)[nH]2)cc1OC	–	–	–	–	–	–
O=C1Nc2ccc(Br)cc2C1(O)Cc1ccncc1 (stereo unspecified)	–	–	–	–	–	–
Cc1ccc(NC(=O)C2CCCN(S(=O)(=O)c3ccc4c(c3)oc(=O)n4C)C2)nc1 (stereo unspecified)	–	–	–	–	–	–
CCCn1c(CN(Cc2ccccc2)Cc2ccccc2)nc2c1c(=O)n(C)c(=O)n2C	–	–	–	65	–	–
CCOC(=O)C1=NNC2C(=O)N(c3ccc(C)cc3C)C(=O)C12 (stereo unspecified)	–	·	·	·	·	·
Cc1cccc(N(C(=O)c2csnn2)C(C(=O)NC(C)(C)C)c2ccncc2)c1 (stereo unspecified)	·	–	–	·	–	–
CCNC(=O)NCCc1c[nH]c2ccc(Cl)cc12	–	–	–	–	–	–
COc1cccc(-n2cnc3cccc(N)c32)c1	92!	–	–	–	–	–
C=CCc1c(C)nc(C)nc1N/N=C/c1ccccc1O	·	2.5	–	·	–	–
NC(=O)c1ccc(N=Cc2ccccc2OCc2ccccc2)cc1	–	·	·	·	·	·
Cc1cc(C)c(C)c(S(=O)(=O)N2C(=S)NC(=O)C2CC(C)C)c1C (stereo unspecified)	·	–	–	·	–	33.0
SMILES	HePTP inhibitor	PLAP act	PostGolgi yeast	tolC growth inh	Ecoli WT expand	PostGolgi ctrl
CCn1c(=O)cc(SCC(=O)NCCN2CCN(Cc3ccccc3)CC2)c2ccccc21	–	–	–	–	–	34
Cc1nnc(SCC(=O)Nc2nc3c(s2)CC(C)CC3)s1 (stereo unspecified)	–	–	–	–	–	–
O=C(NCc1ccc(OC(F)(F)F)cc1)C1CC(c2c(Cl)cccc2Cl)=NO1 (stereo unspecified)	·	–	–	·	–	30.8
O=C(OCn1ncc(Br)c(Br)c1=O)c1ccccc1Cl	·	–	108	·	–	34
CCN1/C(=C/c2ccc3cccc(C)c3[n+]2CC)Sc2ccccc21	·	–	–	·	72	98
Cn1c(Cc2cccs2)nnc1SC/C=C/c1ccccc1	–	·	–	–	–	52.2
COC(=O)c1ccccc1NC(=O)c1cnn2c(C(F)F)cc(C3CC3)nc12	–	–	–	–	–	43
Cc1ccc(C)c(N2CCN(C(=O)COc3cc(=O)n(C)c4ccccc34)CC2)c1	–	–	–	–	–	38
COc1ccccc1-c1c(C(F)(F)F)oc2cc(OC(=O)C(C)(C)C)ccc2c1=O	–	·	·	·	·	·
CCN(CC)Cc1nc2c(c(=O)[nH]1)C1(CCCCC1)Cc1ccccc1-2	–	–	–	–	–	32
CCCCSCc1nc2c(c(=O)[nH]1)C1(CCCC1)Cc1ccccc1-2	–	·	·	·	·	·
O=C(NCCOc1ccccc1)C1CCCN1C(=O)c1cccs1 (stereo unspecified)	–	·	–	–	–	34
CCOc1ccc(C2C=C(c3ccc(C)cc3)Nc3ncnn32)cc1 (stereo unspecified)	–	–	–	–	–	38

Compound activity from PubChem.
